Source: PubChem BioAssay
Compounds with a hit are over-represented: about 2.6% of the library has one in this group of screens.
OX1R antag-1: blocks the human orexin 1 receptor; O43613; CHO/OX1R cells, Fluo-8 calcium fluorescence, orexin A; inhibition, % at 5 µM; 0.43% of 330,000 active; AID 434989;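 active = inhibition above its plate's threshold, mean inhibition of all tested compounds on the plate plus 3 SD, cut at about 37% in these data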
OXTR ag: human OXTR agonism; P30559; CHO-OTR cells, Fluo-8 calcium fluorescence; normalized: DMSO 0%, oxytocin 100%; activation, % at 3 µM; 0.32% of 320,000 active; AID 2435;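 active = activation above the mean of all tested compounds plus 3 SD, cutoff set per screening run, cut at about 20% in these data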;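 note: peak over basal fluorescence ratio from a 100 s FLIPR kinetic read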
Target sequence (P30559 whole entry, looked up): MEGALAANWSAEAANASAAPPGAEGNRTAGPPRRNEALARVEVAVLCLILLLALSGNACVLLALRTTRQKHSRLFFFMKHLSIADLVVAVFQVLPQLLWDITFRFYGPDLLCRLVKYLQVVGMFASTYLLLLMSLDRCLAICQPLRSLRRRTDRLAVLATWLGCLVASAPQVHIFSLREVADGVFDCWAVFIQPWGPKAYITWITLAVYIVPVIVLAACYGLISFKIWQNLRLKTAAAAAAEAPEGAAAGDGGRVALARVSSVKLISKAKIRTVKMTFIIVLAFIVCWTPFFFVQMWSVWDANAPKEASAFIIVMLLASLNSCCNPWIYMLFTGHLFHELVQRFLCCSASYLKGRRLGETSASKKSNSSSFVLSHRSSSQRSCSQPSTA
OXTR potentiator: potentiators of human oxytocin receptor; P30559; CHO-OTR cells, Fluo-8 calcium fluorescence, potentiator mode; 0% = oxytocin EC15, 100% = EC100; activation, % at 3 µM; 0.061% of 320,000 active; AID 2445;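 active = activation above that plate's cutoff, the mean activation of tested compounds plus 3 SD, cut at about 6.6% in these data, passing the limit was not always enough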
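Dosing: Single dose, 3.0 µM nominal final compound concentration | Material: Human OTR in CHO cells | Technique: Kinetic Fluo-8 calcium fluorescence | Benchmarks: EC15 oxytocin alone as 0%, 75 nM oxytocin as 100% | Probe or stimulus: Oxytocin at about EC15, sub-maximal agonist stimulus | Incubation: Compound 6 min at room temperature before oxytocin, 100 s read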
OX1R antag-2: blocks the human orexin 1 receptor | 1.8% of 330,000 active | OX1R-expressing cells, FRET antagonist read-out | AID 485270 | inhibition, % at 6.6 µM | O43613; in the data active = inhibition mostly above about 38%, no sharp cut-off; inactive = mostly below about 40%
V1aR counter: activates human V1a receptor in oxytocin agonist counter-screen; CHO-V1R cells, Fluo-8 calcium fluorescence, agonist mode; 0% DMSO, 100% 3 nM vasopressin; activation, % at 3 µM; 0.25% of 320,000 active;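 active = activation above the mean activation of all tested compounds plus 3 SD, per screening run, cut at about 20% in these data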;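 note: signal is peak over basal fluorescence ratio across a 100 second FLIPR read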
CHO parental Ca: counter-screen: ATP calcium response change in parental CHO cells; parental CHO-K1, ATP-induced calcium, Fluo-8 fluorescence; inhibition, % at 5.6 µM; 0.63% of 330,000 active;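 active = inhibition above that plate's mean sample inhibition plus 3 SD, cut at about 26% in these data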
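Test system: parental CHO cells; detection: calcium-sensitive Fluo-8 fluorescence; evaluation: percent inhibition of calcium signal; also added: ATP as calcium-mobilizing challenge; repeats: one well per compound; control set: ATP-challenged DMSO wells low, unchallenged DMSO wells high; compound: single nominal dose of 5.6 µM per compound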
OXTR ag confirm: confirmation of human oxytocin receptor agonists | shares compounds with OXTR ag | CHO-OTR cells, Fluo-8 calcium fluorescence, agonist | activation, % at 3 µM | 20% of 390 active | AID 434963;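 active = mean activation above about 20% derived from the earlier single-dose screen, limit read from the data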;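 note: peak over minimum fluorescence ratio per well during a 100 second FLIPR read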
V1R ag counter 3x: counter-screen for oxytocin receptor agonists: V1a receptor agonists. shares compounds with OXTR ag. CHO-V1R cells, Fluo-8 calcium fluorescence, agonist. activation, % at 3 µM. 10% of 390 active. AID 434991;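 active = mean activation over triplicate exceeds the hit threshold set in the earlier primary screen, cut at about 20% in these data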;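 note: peak over basal fluorescence ratio within a 100 second read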
Each line names hits and unclear results; the compound was inactive in the other large screens (follow-up assays come after a bar, where shown); ! = not active in a repeat.

CCCCCn1c(=O)c(C(=O)Nc2ncccc2C)c(O)c2ccccc21	OXTR ag 54, V1aR counter 39
N#C/C=C/C#N	none
CCCCCCC(C)(C)c1ccc([C@@H]2C[C@H](O)CC[C@H]2CCCO)c(O)c1	none
COc1cc2c(cc1OC)[C@@H]1C(=O)c3ccc4c(c3O[C@@H]1CO2)C[C@H](C(C)C)O4	CHO parental Ca 60
[Cl][Pt+2][Cl].[NH-]C1CCCCC1[NH-] (stereo not given)	none
C[N+]1(CC(COCc2ccccc2)OC(=O)Cc2ccccc2)CCOCC1 (stereo not given)	none
Cn1c(O)c(/C=C2/C=CC=N2)c(=O)[nH]c1=O	OX1R antag-2 49.6
C[C@]12CCC3C(CC[C@H]4C[C@@H](O)CC[C@]34C)C1CC[C@@H]2OC(=O)[C@H](N)CCCCN (stereo not given in full)	none
CC1(C)C(=O)CC[C@@]2(C)C1=CCC1C2CC[C@]2(C)C(=O)CCC12 (stereo not given in full)	none
COC(=O)C1=C(c2ccc(OC(F)(F)F)cc2)C[C@@H]2CC[C@H]1N2C(=O)N1CCOCC1	none
Cc1ccc(C(=O)N[C@@H](C)CN2C3=NC[C@H](Cc4ccccc4)N3C[C@H]2Cc2ccc(O)cc2)cc1Br	OX1R antag-1 46.6, CHO parental Ca 41.8
CCOC(=O)c1sc(N=Nc2c(O)[nH]c(=O)[nH]c2=O)c(C(=O)OCC)c1C	none
Cc1ccccc1-[n+]1c(-c2ccccc2)cc(-c2ccccc2)cc1-c1ccccc1	CHO parental Ca 54.2
CCN(CC)CCC(=O)O[C@H]1CC[C@]2(C)C3CC[C@@]4(C)C(CC[C@]4(C)O)C3CC[C@H]2C1 (stereo not given in full)	none
CCCCn1c(C)c(C(=O)OCC)c2c(CN3CCCC3)c(O)ccc21	none
Cc1ccc(-c2cc(-c3ccc(C)cc3)[n+](-c3ccc(C(=O)O)cc3)c(-c3ccc(C)cc3)c2)cc1	none
CN1CC[C@@]2(C)c3cc(O)ccc3N(C)C2O1 (stereo not given in full)	OX1R antag-2 59.6
Cc1ccc(C[n+]2c(-c3ccc(C)cc3)cc(-c3ccc(C)cc3)cc2-c2ccc(C)cc2)cc1	OX1R antag-1 96.5, CHO parental Ca 98.3
CN1/C(=C\C=C2C(=O)NC(=O)NC2=O)C(C)(C)c2ccccc21	OXTR ag 25.0, OX1R antag-2 112.3, V1aR counter 31.5, CHO parental Ca 41.2
O=c1[nH]c(O)c(N=Nc2ccc3c(c2)OCCO3)c(=O)[nH]1	OX1R antag-2 64
CN1CCN(c2ccc([N+](=O)[O-])c(Sc3nncn3C)c2)CC1	none
O=C1OCc2cc(N=Nc3c(O)[nH]c(=O)[nH]c3=O)ccc21	OX1R antag-2 42
N=C(N)c1c(O)n(C2CCCCC2)c(=O)n(C2CCCCC2)c1=O	CHO parental Ca 61
N=C1c2ccccc2CN1NC(=O)c1ccco1	none
COc1ccc(CC(C)NCCC(c2ccccc2)c2ccccc2)cc1 (stereo not given)	OXTR ag 21 | OXTR ag confirm inactive | V1R ag counter 3x inactive
Fc1cccc(C2NCc3ccccc3-n3cccc32)c1 (stereo not given)	none
Cc1cccc(-n2c(O)c(/C=C/C=Nc3ccccc3)c(=O)[nH]c2=O)c1	OXTR ag 23 | OXTR ag confirm 26 | V1R ag counter 3x 35
O=c1cc(C(F)(F)F)c2cc3c4c(c2o1)CCCN4CCC3	OX1R antag-1 92, OXTR ag 169, V1aR counter 152, CHO parental Ca 73
COC(=O)C(O)(c1ccc(NC(=S)NC(=O)c2ccc(Cl)cc2Cl)cc1)C(F)(F)F (stereo not given)	none
O=[N+]([O-])c1ccc(N2CCCNCC2)c2ncccc12	OX1R antag-2 40
C#C[C@]1(O)[C@H](O)CC2C3CC[C@H]4C[C@@H](O)CC[C@]4(C)C3CC[C@@]21C (stereo not given in full)	none
O=[N+]([O-])c1cc(F)c(N2CCCCCC2)cc1N1CCNCC1	none
COc1ccc(N2C(=O)/C(=C/c3ccc(N(C)C)o3)C(=O)NC2=S)cc1	OX1R antag-2 38
c1ccc2nc(N3CCNCC3)ccc2c1	none
O=C(c1c[nH]cc1-c1ccccc1)c1cccc2ccccc12	CHO parental Ca 40
O=C(O)c1cccc2nc3ccccc3nc12	OX1R antag-2 48.3
NC(N)=Nc1ccc2[nH]c3c(c2c1)C[C@@]1(O)[C@H]2Cc4ccc(O)c5c4[C@@]1(CCN2CC1CC1)[C@H]3O5	none
Clc1ccc(C[n+]2c(-c3ccccc3)cc(-c3ccccc3)cc2-c2ccccc2)cc1	OX1R antag-1 63, CHO parental Ca 63
OC(CN1CCC(c2c[nH]c3ccccc23)CC1)C(F)(F)F (stereo not given)	none
CCCC[C@@H](C)C[C@@H](C)C(=O)N(C)[C@@H](CC(C)C)C(=O)N[C@H](C(=O)N(C)[C@H](C(=O)N1C[C@@H](O)C[C@H]1C(=O)N1C(=O)C=C[C@@H]1C)C(C)C)C(C)OC(C)=O (stereo not given in full)	OX1R antag-2 52.5
CCN1CCN(c2ccc([N+](=O)[O-])cc2C(=O)OC)CC1	none
CN1/C(=C\C=Nc2ccccc2)C(C)(C)c2ccccc21	none
Cc1ccc(C(=O)N[C@@H](C)CN2C3=NC[C@@H](Cc4ccccc4)N3C[C@H]2Cc2ccc(O)cc2)cc1Br	none
CN(C)c1ccc(/C=C/C=C/c2sc3ccccc3[n+]2C)cc1	none
Clc1ccc(COC(Cn2ccnc2)c2ccc(Cl)cc2Cl)c(Cl)c1 (stereo not given)	OX1R antag-1 39!, OX1R antag-2 25!, CHO parental Ca 43!
O=[N+]([O-])c1ccc(N2CCCCC2)c2ncccc12	none
Cc1ccc(CC(=O)N2CCN(C)CC2)cc1	none
CCN(CC)c1ccc(/C=C/[N+](=O)[O-])cc1	OX1R antag-1 53, OXTR ag 42, V1aR counter 73, CHO parental Ca 51
CCCCCCC(Cl)(Cn1ccnc1)c1ccccc1 (stereo not given)	none
Cn1c(O)c(C=Nc2ccc(F)cc2)c(=O)[nH]c1=O	none
COC(=O)C1=C(c2cccc(Cl)c2)C[C@@H]2CC[C@H]1N2C(=O)N1CCCC1	none
Cc1cc(C)n(-c2ccc(NN=C(C#N)C#N)cc2)n1	none
